Experimental data as given in ChEMBL document CHEMBL2413060, “Synthesis, biological evaluation and molecular docking studies of some pyrimidine derivatives” (2013).
In brackets after ≈: the same amount, converted by molar mass.

Key:
Assay type in all cases: functional
Pseudomonas aeruginosa [1] = test: Antibacterial activity against Pseudomonas aeruginosa ATCC 9027 after 24 hrs by two-fold serial dilution method; details: ATCC 9027, 24 h
Outline: (§1)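 Two-fold serial broth dilution in sterile nutrient broth at 500, 250, 125, 62.5, 31.25, 15.63, 7.82 and 3.91 µg/ml, with dimethylformamide ≤2.5%. Organisms were pre-grown 24 h in broth, and 0.1 ml inoculum was added per 5 ml tube. Tubes were incubated at 37°C, 24 h for bacteria and 48 h for fungi. MIC was taken as the lowest concentration giving no turbidity.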

Candida albicans [2] = test: Antifungal activity against Candida albicans ATCC 2091 assessed as diameter of inhibition zone at 1 mg/ml after 48 hrs by cup diffusion method (reference value: 22 mm); details: ATCC 2091, 48 h, read-out: DIZ
Pseudomonas aeruginosa [3] = test: Antibacterial activity against Pseudomonas aeruginosa ATCC 9027 assessed as diameter of inhibition zone at 1 mg/ml after 24 hrs by cup diffusion method (reference value: 16 mm); details: ATCC 9027, 24 h, read-out: DIZ
Staphylococcus aureus [4] = test: Antibacterial activity against Staphylococcus aureus ATCC 6538P assessed as diameter of inhibition zone at 1 mg/ml after 24 hrs by cup diffusion method (reference value: 15 mm); details: read-out: DIZ
HCC 2998 = test: Cytotoxicity against human HCC2998 cells assessed as growth inhibition at 10 uM; details: read-out: GI
Shigella flexneri [5] = test: Antibacterial activity against Shigella flexneri ATCC 15391 assessed as diameter of inhibition zone at 1 mg/ml after 24 hrs by cup diffusion method (reference value: 17 mm); details: ATCC 15391, 24 h, read-out: DIZ
Pseudomonas aeruginosa [6] = test: Antibacterial activity against Pseudomonas aeruginosa ATCC 9027 after 24 hrs by two-fold serial dilution method relative to ofloxacin
Candida albicans [7] = test: Antifungal activity against Candida albicans ATCC 2091 after 48 hrs by two-fold serial dilution method; details: ATCC 2091, 48 h; outline: as §1
Shigella flexneri [8] = test: Antibacterial activity against Shigella flexneri ATCC 15391 after 24 hrs by two-fold serial dilution method relative to ofloxacin
NCI/ADR-RES = test: Cytotoxicity against human NCI/ADR-RES cells assessed as growth inhibition at 10 uM; details: read-out: GI
Outline: (§2)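 Single-dose screen on human tumour cell lines. Growth of treated cells is expressed as percent of untreated growth, plotted as a mean graph, and reported as percent growth inhibition.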

Candida albicans [9] = test: Antifungal activity against Candida albicans ATCC 2091 after 48 hrs by two-fold serial dilution method relative to clotrimazole
Staphylococcus aureus [10] = test: Antibacterial activity against Staphylococcus aureus ATCC 6538P after 24 hrs by two-fold serial dilution method; outline: as §1
Shigella flexneri [11] = test: Antibacterial activity against Shigella flexneri ATCC 15391 after 24 hrs by two-fold serial dilution method; details: ATCC 15391, 24 h; outline: as §1
M14 = test: Cytotoxicity against human M14 cells assessed as growth inhibition at 10 uM; details: read-out: GI
SR = test: Cytotoxicity against human SR cells assessed as growth inhibition at 10 uM; details: read-out: GI; outline: as §2
HOP-92 = test: Cytotoxicity against human HOP92 cells assessed as growth inhibition at 10 uM; details: read-out: GI
NCI-H23 = test: Cytotoxicity against human NCI-H23 cells assessed as growth inhibition at 10 uM; details: read-out: GI; outline: as §2
Malme-3M = test: Cytotoxicity against human MALME-3M cells assessed as growth inhibition at 10 uM; details: read-out: GI
UACC-257 = test: Cytotoxicity against human UACC257 cells assessed as growth inhibition at 10 uM; details: read-out: GI
Outline: (§3)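 Single-dose screen in a sixty-cell human tumour line panel; percent growth of treated cells relative to untreated was read and reported as percentage growth inhibition, shown as a mean graph. Compounds meeting the threshold inhibition criteria went on to five-dose testing.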

OVCAR-8 = test: Cytotoxicity against human OVCAR8 cells assessed as growth inhibition at 10 uM; details: read-out: GI; outline: as §2
[12] = Cytotoxicity against human EKVX cells assessed as growth inhibition at 10 uM; details: read-out: GI
T47D = test: Cytotoxicity against human T47D cells assessed as growth inhibition at 10 uM; details: read-out: GI; outline: as §2
BT-549 = test: Cytotoxicity against human BT549 cells assessed as growth inhibition at 10 uM; details: read-out: GI
SNB-75 = test: Cytotoxicity against human SNB75 cells assessed as growth inhibition at 10 uM; details: read-out: GI; outline: as §2
IGROV-1 = test: Cytotoxicity against human IGROV1 cells assessed as growth inhibition at 10 uM; details: read-out: GI
NCI-H522 = test: Cytotoxicity against human NCI-H522 cells assessed as growth inhibition at 10 uM; details: read-out: GI; outline: as §2
SF-295 = test: Cytotoxicity against human SF295 cells assessed as growth inhibition at 10 uM; details: read-out: GI; outline: as §2
TK-10 = test: Cytotoxicity against human TK10 cells assessed as growth inhibition at 10 uM; details: read-out: GI; outline: as §3
A498 = test: Cytotoxicity against human A498 cells assessed as growth inhibition at 10 uM; details: read-out: GI
UACC-62 = test: Cytotoxicity against human UACC62 cells assessed as growth inhibition at 10 uM; details: read-out: GI; outline: as §3
SK-MEL-2 = test: Cytotoxicity against human SK-MEL-2 cells assessed as growth inhibition at 10 uM; details: read-out: GI; outline: as §2
MCF7 = test: Cytotoxicity against human MCF7 cells assessed as growth inhibition at 10 uM; details: read-out: GI; outline: as §2
PC-3 = test: Cytotoxicity against human PC3 cells assessed as growth inhibition at 10 uM; details: read-out: GI; outline: as §2
Hs-578T = test: Cytotoxicity against human Hs578T cells assessed as growth inhibition at 10 uM; details: read-out: GI
HOP-62 = test: Cytotoxicity against human HOP62 cells assessed as growth inhibition at 10 uM; details: read-out: GI

Row | MIC (Pseudomonas aeruginosa [1]) [µg/mL] | MIC (Candida albicans [7]) [µg/mL] | MIC (Staphylococcus aureus [10]) [µg/mL] | MIC (Shigella flexneri [11]) [µg/mL] | Compound | zone of inhibition at 1000 µg/mL (Candida albicans [2]) [mm] | zone of inhibition at 1000 µg/mL (Pseudomonas aeruginosa [3]) [mm] | zone of inhibition at 1000 µg/mL (Staphylococcus aureus [4]) [mm] | inhibition of growth at 10 µM (HCC 2998) [%] | zone of inhibition at 1000 µg/mL (Shigella flexneri [5]) [mm] | Activity (Pseudomonas aeruginosa [6]) [%] | Activity (Shigella flexneri [8]) [%] | inhibition of growth at 10 µM (NCI/ADR-RES) [%] | Activity (Candida albicans [9]) [%] | also measured
1 | 125 (≈ 381 µM) | 125 (≈ 381 µM) | 3.91 (≈ 11.9 µM) | 125 (≈ 381 µM) | CCN(CC)CCSc1nc(-c2ccccc2)c(C#N)c(=O)[nH]1 | 25 | 18 | 18 | 107 | 21 | 50 | 60 | 42 | 62 | –
2 | 125 (≈ 315 µM) | 125 (≈ 315 µM) | 3.91 (≈ 9.85 µM) | – | N#Cc1c(-c2ccccc2)nc(SCC(=O)Nc2ccc(Cl)cc2)[nH]c1=O | 30 | 22 | 20 | 84.4 | 17 | – | – | – | 75 | inhibition of growth at 10 µM (M14): 45%
3 | – | – | – | 125 (≈ 422 µM) | N#Cc1c(N2CCCCC2)nc(=S)[nH]c1-c1ccccc1 | 22 | 16 | 15 | – | 20 | 60 | 60 | 75.8 | – | inhibition of growth at 10 µM (SR): 44.6%; inhibition of growth at 10 µM (HOP-92): 44.5%; inhibition of growth at 10 µM (NCI-H23): 81.2%; inhibition of growth at 10 µM (Malme-3M): 48.7%
4 | 125 (≈ 454 µM) | 125 (≈ 454 µM) | 125 (≈ 454 µM) | 125 (≈ 454 µM) | N#Cc1c(-c2ccco2)nc(SCC2CO2)[nH]c1=O (centres undefined) | 25 | 18 | 18 | – | 24 | 50 | 60 | – | 62 | –
5 | – | – | – | 125 (≈ 411 µM) | N#Cc1c(Cl)nc(SCC2CO2)nc1-c1ccccc1 (centres undefined) | 22 | 16 | 15 | – | 22 | – | – | – | – | inhibition of growth at 10 µM (UACC-257): 60.1%; inhibition of growth at 10 µM (OVCAR-8): 48.4%
6 | – | – | – | – | N#Cc1c(N2CCN(Cc3ccccc3)CC2)nc(=S)[nH]c1-c1ccc([N+](=O)[O-])cc1 | 22 | 16 | 15 | 71.8 | 17 | – | – | – | – | –
7 | 125 (≈ 419 µM) | – | – | – | N#Cc1c(N2CCOCC2)nc(=S)[nH]c1-c1ccccc1 | 22 | 18 | 15 | – | 17 | – | – | – | – | inhibition of growth at 10 µM [12]: 43.2%; inhibition of growth at 10 µM (T47D): 62.7%; inhibition of growth at 10 µM (SR): 46.9%; inhibition of growth at 10 µM (BT-549): 42.3%; inhibition of growth at 10 µM (HOP-92): 107%; inhibition of growth at 10 µM (SNB-75): 84.9%; inhibition of growth at 10 µM (IGROV-1): 70.9%; inhibition of growth at 10 µM (NCI-H522): 40.4%; inhibition of growth at 10 µM (SF-295): 45.5%; inhibition of growth at 10 µM (TK-10): 42.4%; inhibition of growth at 10 µM (A498): 86.3%; inhibition of growth at 10 µM (UACC-62): 56.4%; inhibition of growth at 10 µM (Malme-3M): 104%; inhibition of growth at 10 µM (SK-MEL-2): 58.2%; inhibition of growth at 10 µM (MCF7): 43.4%; inhibition of growth at 10 µM (PC-3): 53%; inhibition of growth at 10 µM (Hs-578T): 73.2%; inhibition of growth at 10 µM (HOP-62): 48.7%
8 | 125 (≈ 331 µM) | 125 (≈ 331 µM) | 3.91 (≈ 10.4 µM) | – | N#Cc1c(N2CCN(Cc3ccccc3)CC2)nc(=S)[nH]c1-c1ccco1 | 29 | 20 | 18 | – | 17 | – | – | – | 75 | –
9 | 62.5 (≈ 263 µM) | – | – | – | N#Cc1c(Cl)nc(=S)[nH]c1-c1ccco1 | 22 | 18 | 15 | – | 17 | – | – | – | – | inhibition of growth at 10 µM (HOP-62): 49.6%
10 | – | – | – | 125 (≈ 541 µM) | Cn1c(NN)nc(-c2ccco2)c(C#N)c1=O | 22 | 16 | 15 | 84.4 | 20 | – | 60 | 55.9 | – | inhibition of growth at 10 µM (NCI-H23): 54.7%
